For one series, the system named is HT-29. Description: Antitumor activity against human HT-29 cells after 48 hrs by SRB assay. It counts as functional, cell-based. Conditions: HT-29, 48 h. The essentials: (§1)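 Human tumor lines in medium with 5% FBS and gentamicin, exposed in 96-well plates to four concentrations given in DMSO for 48 h at 37 °C, 5% CO₂. Cells fixed with trichloroacetic acid (added as 50% solution) for 30 min at 4 °C, washed, dried, stained with sulphorhodamine B. Protein content read at 540 nm.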
In general terms: The SRB assay estimates cell density from bound dye.

The next series relates to UACC-62. Description: Antitumor activity against human UACC62 cells after 48 hrs by SRB assay. Conditions: UACC-62, 48 h. The series is classed as functional, cell-based. The essentials: as §1
For a further series, the system named is OVCAR-3. As to the kind of experiment: Antitumor activity against human OVCAR-3 cells after 48 hrs by SRB assay. Conditions: OVCAR-3, 48 h. The series is classed as functional, cell-based. The essentials:
as §1

Series [1] can be described thus: Toxicity in Swiss albino mouse for 14 days. Conditions: in vivo. The series is classed as organism-based. The essentials: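 Male albino Swiss mice (~25 g; 20 animals split equally into treated and control groups), acclimatised at least 7 days and fasted 12 h. Single intraperitoneal dose of 1, 2.5 or 5 g/kg body weight. Deaths and signs of toxicity observed for at least 14 days. LD50 by Litchfield and Wilcoxon's method; OECD425 protocol.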

Series [2] in a line: Antiproliferative activity against mouse macrophages after 24 hrs by MTT assay. It counts as cell-based. Conditions: Macrophage. The procedure, abridged: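 Peritoneal macrophages lavaged from anesthetized normal Balb-C mice with heparinized saline. Cells pelleted, resuspended in RPMI-1640 with 10% FBS at 10⁶/ml, plated, and exposed for 24 h to compound dilutions in Miglyol 810, with a diluent control. MTT (5 mg/ml stock) for 3 h at 37 °C, formazan dissolved in DMSO, read at 540 nm.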
On the technique in general: Formazan colour is commonly taken as a measure of viable cells.

The next series concerns B16-F10. As to the kind of experiment: Antiproliferative activity against mouse B16F10 cells after 24 hrs by MTT assay. The series is classed as functional, cell-based. Particulars: B16-F10, 24 h. The essentials:
(§2)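 Murine tumor cells grown to confluence, then exposed for 24 h to a range of concentrations diluted in Miglyol 810, with a Miglyol-only diluent control. MTT (5 mg/ml stock) added for 3 h at 37 °C, 5% CO₂. Plates centrifuged, supernatant removed, formazan dissolved in DMSO, absorbance read at 540 nm.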

A further series relates to K562. As to the kind of experiment: Antitumor activity against human K562 cells after 48 hrs by SRB assay. It counts as functional, cell-based. Particulars: K562, 48 h. The essentials:
as §1

For a further series, the system named is NCI-H460. Description: Antitumor activity against human NCI-H460 cells after 48 hrs by SRB assay. The series is classed as functional, cell-based. Conditions: NCI-H460, 48 h. The procedure, abridged: as §1
The test system of the next series is PC-3. Description: Antitumor activity against human PC3 cells after 48 hrs by SRB assay. It counts as functional, cell-based. Particulars: PC-3, 48 h. The essentials:
as §1

In the next series the test system is L1210. Description: Antiproliferative activity against mouse L1210 cells after 24 hrs by MTT assay. It counts as functional, cell-based. Conditions: L1210, 24 h. The essentials: as §2
The nature of series [3]: Antitumor activity against human NCI/ADR cells after 48 hrs by SRB assay. Particulars: NCI/ADR-RES. It counts as functional, cell-based. The procedure, abridged:
as §1

Series [4] is described as follows: Antitumor activity against human 786-O cells after 48 hrs by SRB assay. The series is classed as functional, cell-based. Conditions: 786-0, 48 h. The essentials:
as §1

For a further series, the system named is MCF7. Description: Antitumor activity against human MCF7 cells after 48 hrs by SRB assay. The series is classed as functional, cell-based. Conditions: MCF7, 48 h. The essentials: as §1

Structures are written as SMILES.

The results in this text go back to ChEMBL document CHEMBL1221338, “New antitumoral agents I: In vitro anticancer activity and in vivo acute toxicity of synthetic 1,5-bis(4-hydroxy-3-methoxyphenyl)-1,4-pentadien-3-one and derivatives” (Bioorg Med Chem, 2010).

The term IC50 denotes the concentration that inhibits the measured activity by half. Lower therefore signals inhibition by little substance. What is called LD50 is the dose expected to kill half of the subjects tested. The low end stands for a more toxic substance, the high end for a less toxic substance. For the molecule `COc1cc(/C=C/C(=O)/C=C/c2ccc(O)c(OC)c2)ccc1O`, the IC50 was 2.3 µM in the series with HT-29; 0.09 µM in the series with UACC-62; 2.2 µM in the series with OVCAR-3; 51.8 µM in [2]; 21.5 µM with B16-F10; 1.84 µM in the series on K562. Further, the IC50 in the series on NCI-H460 was found to be 1.53 µM; with PC-3, 1.25 µM; in the series on L1210, 56.1 µM; in series [3] it was 0.83 µM; in series [4] it was 1.99 µM; with MCF7, 0.12 µM. In [1], this molecule showed an LD50 at 336 h of 8540 mg/kg.

As to `COc1cc(/C=C/C(=O)/C=C/c2ccc(OC(C)=O)c(OC)c2)ccc1OC(C)=O`, the IC50 in the series on HT-29 came to 1.48 µM; with UACC-62, 4.31 µM; in the series with OVCAR-3, 1.39 µM; in [2] it was 275 µM; in the series on B16-F10 it was 220 µM; in the series on K562 it was 1.41 µM. The half-maximal inhibitory concentration (IC50) with NCI-H460 came out at 1.7 µM; in the series with PC-3 it was 0.95 µM; in the series with L1210, 246 µM; in [3], 3.12 µM; in series [4], 0.66 µM; in the series on MCF7, 1.09 µM. In [1], the LD50 at 336 h stood at 3680 mg/kg.

Take `COc1cc(/C=C/C(/C=C/c2ccc(O)c(OC)c2)=C(C#N)C#N)ccc1O`: the IC50 worked out at 3.37 µM with HT-29; 3.34 µM in the series on UACC-62; 115 µM in the series on OVCAR-3; 7.59 µM with K562; 6.89 µM in the series with NCI-H460; 4.25 µM in the series with PC-3. For the same molecule, the IC50 in series [3] was 2.97 µM; in series [4], 7.14 µM; with MCF7, 5.24 µM.

As for `COc1cc(/C=C/C(=O)/C=C/c2ccc(OCC=C(C)C)c(OC)c2)ccc1OCC=C(C)C`, the concentration for half-maximal inhibition (IC50) in the series with HT-29 was 4.04 µM; with UACC-62 it was 30.6 µM; in the series on OVCAR-3, 30.3 µM; with K562, 4.8 µM; in the series on NCI-H460, 34.1 µM; in the series on PC-3, 60.5 µM. Also, the half-maximal inhibitory concentration (IC50) in [3] was 7.22 µM; in series [4], 7.87 µM; with MCF7 it was 18.2 µM.

As to `COc1ccc(/C=C/C(=O)/C=C/c2ccc(OC)c(OC)c2)cc1OC`, the IC50 with HT-29 was 2.43 µM; with UACC-62, 2.12 µM; with OVCAR-3, 2.32 µM; in the series on K562, 1.83 µM; in the series with NCI-H460, 1.86 µM; in the series with PC-3, 2.32 µM. The concentration for half-maximal inhibition (IC50) in series [3] came to 2.37 µM; in [4], 3.36 µM; in the series with MCF7, 2 µM.
